Calls of active or inactive are those of the source. The calls are words filed in the database; no cut-off is given here.
Tests used:
Mus musculus [1] = assay: Inhibition of LPS-induced serum IL-1beta production in C57BL/6 mouse at 10 mg/kg, ip pretreated before LPS challenge and measured after […] post LPS challenge by ELISA; assay type: functional, organism-based
Mus musculus [2] = assay: Inhibition of LPS-induced serum TNFalpha production in C57BL/6 mouse at 10 mg/kg, ip pretreated before LPS challenge and measured after […] post LPS challenge by ELISA; assay type: functional, organism-based
Mus musculus [3] = assay: Inhibition of LPS-induced serum IL-1beta production in nlrp3-/- C57BL/6 mouse at 10 mg/kg, ip pretreated before LPS challenge and measured after […] post LPS challenge by ELISA; assay type: functional, organism-based
[4] = Toxicity in human hCMEC/D3 cells assessed as reduction in cell viability at 20 uM; assay type: cell-based; settings: hcmec/d3, 20 µM
Summary of the method: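 hCMEC/D3 cells (passage 25-35, EGM-2-based media) exposed to compound at 20 μM for 2 h; viability read by Live/Dead staining. Mean ± SEM from 3 independent experiments, ≥triplicates each.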

Compound | inhibition (Mus musculus [1]) | inhibition (Mus musculus [2]) | inhibition (Mus musculus [3]) | Activity [4]
C#CCNS(=O)(=O)c1ccc(CCN(Cc2cc(Cl)ccc2OCCC)C(=O)Cc2ccsc2)cc1 | Active | inactive | inactive | Non-Toxic
CC(C)(O)c1coc(S(=O)(=O)NC(=O)Nc2c3c(cc4c2CCC4)CCC3)c1 | Active | – | – | –
C#CCNS(=O)(=O)c1ccc(CCN(Cc2cc(Cl)ccc2OC)C(=O)C=C)cc1 | Active | Active | – | –

Reference: ChEMBL document CHEMBL4414625, “Discovery of Second-Generation NLRP3 Inflammasome Inhibitors: Design, Synthesis, and Biological Characterization” (J Med Chem, 2019)
